High-throughput results deposited in PubChem by The Scripps Research Institute Molecular Screening Center.
The list is not random: actives were taken first. Their share in the collection is about 1.9%.
LEDGF integ inh: blocks HIV-1 LEDGF/p75-dependent DNA integration | TR-FRET IN-LEDGF/p75 DNA integration, Eu/Cy5 | inhibition, % at 3.7 µM | actives 0.64% (n = 370,000) | AID 743269;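 active = inhibition above the screen-wide mean plus 3 SD, cut at about 13% in these data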;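 note: signal is the Cy5 over europium emission ratio at 671 and 618 nm; 0% = plate median of compound wells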
UHRF1 binding: UHRF1 methyl-DNA binding inhibition. Q96T88. UHRF1 binding to methylated oligo, TR-FRET. inhibition, % at 4.4 µM. actives 0.75% (n = 370,000); in the data active = inhibition above about 21%;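 note: UHRF1 SRA domain binding a hemimethylated CpG hairpin DNA probe; 0% = median of test compound wells and 100% = reference inhibitor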
Rin1-Abl PPI inh: blocks binding of human Rin1 to Abl | P00519+Q13671 | TR-FRET Rin1/Abl binding, biochemical | inhibition, % at 7.35 µM | actives 0.4% (n = 360,000) | AID 588664; in the data active = inhibition above about 5%, passing the limit was not always enough
Target sequence (P00519 whole entry, looked up): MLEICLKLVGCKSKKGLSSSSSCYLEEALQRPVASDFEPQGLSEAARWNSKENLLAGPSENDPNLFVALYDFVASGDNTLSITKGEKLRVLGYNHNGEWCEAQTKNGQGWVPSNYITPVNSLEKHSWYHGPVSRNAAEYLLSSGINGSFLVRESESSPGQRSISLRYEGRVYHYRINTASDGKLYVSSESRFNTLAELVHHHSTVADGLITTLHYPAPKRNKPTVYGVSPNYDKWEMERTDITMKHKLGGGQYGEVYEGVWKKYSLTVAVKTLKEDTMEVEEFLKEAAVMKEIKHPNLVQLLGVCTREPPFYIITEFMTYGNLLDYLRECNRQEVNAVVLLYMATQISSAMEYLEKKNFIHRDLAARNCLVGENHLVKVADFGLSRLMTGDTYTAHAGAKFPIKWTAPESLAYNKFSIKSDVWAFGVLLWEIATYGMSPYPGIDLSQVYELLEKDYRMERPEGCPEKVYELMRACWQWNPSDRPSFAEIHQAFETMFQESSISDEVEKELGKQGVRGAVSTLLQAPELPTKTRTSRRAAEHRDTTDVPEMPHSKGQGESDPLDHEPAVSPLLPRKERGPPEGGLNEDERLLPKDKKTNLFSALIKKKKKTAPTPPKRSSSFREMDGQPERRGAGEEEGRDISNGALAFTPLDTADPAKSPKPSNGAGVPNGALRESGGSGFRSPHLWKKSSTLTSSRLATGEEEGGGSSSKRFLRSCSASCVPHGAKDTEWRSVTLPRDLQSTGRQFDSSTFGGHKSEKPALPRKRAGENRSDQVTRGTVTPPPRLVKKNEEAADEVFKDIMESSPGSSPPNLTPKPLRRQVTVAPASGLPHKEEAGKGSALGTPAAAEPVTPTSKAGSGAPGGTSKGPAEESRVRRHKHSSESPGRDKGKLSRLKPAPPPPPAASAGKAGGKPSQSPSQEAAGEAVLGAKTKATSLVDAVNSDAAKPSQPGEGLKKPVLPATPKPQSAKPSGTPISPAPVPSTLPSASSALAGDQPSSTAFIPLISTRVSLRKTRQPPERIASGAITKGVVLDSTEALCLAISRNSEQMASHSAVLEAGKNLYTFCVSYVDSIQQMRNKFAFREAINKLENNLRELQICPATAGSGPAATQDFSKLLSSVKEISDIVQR
Target sequence (Q13671 whole entry, looked up): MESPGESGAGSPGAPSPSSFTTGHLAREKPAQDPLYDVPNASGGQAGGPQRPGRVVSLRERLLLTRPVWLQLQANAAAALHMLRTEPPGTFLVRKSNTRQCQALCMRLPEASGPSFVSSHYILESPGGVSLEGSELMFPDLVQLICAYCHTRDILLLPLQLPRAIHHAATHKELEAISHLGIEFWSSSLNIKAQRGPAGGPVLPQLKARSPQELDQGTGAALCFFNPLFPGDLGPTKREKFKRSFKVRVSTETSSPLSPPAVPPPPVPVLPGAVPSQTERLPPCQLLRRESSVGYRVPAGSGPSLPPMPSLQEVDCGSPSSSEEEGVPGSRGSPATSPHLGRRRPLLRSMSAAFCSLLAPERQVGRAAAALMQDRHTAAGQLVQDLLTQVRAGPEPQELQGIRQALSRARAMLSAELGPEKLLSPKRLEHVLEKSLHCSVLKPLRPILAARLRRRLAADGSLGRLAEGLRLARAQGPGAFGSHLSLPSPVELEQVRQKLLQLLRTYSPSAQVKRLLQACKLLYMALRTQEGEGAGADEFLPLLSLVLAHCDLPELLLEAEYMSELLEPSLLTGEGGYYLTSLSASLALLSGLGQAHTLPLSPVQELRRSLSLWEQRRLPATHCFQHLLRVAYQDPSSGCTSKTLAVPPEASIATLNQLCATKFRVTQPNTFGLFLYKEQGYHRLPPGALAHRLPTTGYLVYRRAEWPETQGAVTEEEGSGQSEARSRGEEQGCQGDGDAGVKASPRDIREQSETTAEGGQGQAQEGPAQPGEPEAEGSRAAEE
MBD2 DNA inh: MBD2-methylated oligo binding inhibition | actives 0.31% (n = 370,000) | inhibition, % at 4.4 µM | TR-FRET, MBD2 binding to methylated oligonucleotide | Q9UBB5; in the data active = inhibition above about 13%
TDP2 inh: blocks human TDP2 phosphodiesterase activity. recombinant TDP2, T5PNP hydrolysis, p-nitrophenol absorbance 415 nm. inhibition, % at 12.8 µM. actives 0.34% (n = 370,000);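 active = inhibition above the mean of all tested compounds plus 3 SD, set per campaign, cut at about 25% in these data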;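 note: 0% = DMSO with enzyme and 100% = buffer with substrate but no TDP2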
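Test system: human TDP2 enzyme; Input: 120 nM TDP2 per well; Buffer or medium: Mg2+-containing Tris-HCl buffer, pH 7.5; Reagent: 5 mM T5PNP; Dosing: 12.8 µM single point, 1% DMSO; Incubation: reaction 2 h, 37 °C; Detection: p-Nitrophenol epi absorbance; Read-out: % inhibition relative to enzyme-containing and enzyme-free wells; Replicates: single well per compound.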
UHRF1 DNA bind: counter-screen for MBD2 inhibitors: human UHRF1 methylated DNA binding inhibitors. actives 25% (n = 1,000). UHRF1 binding to methylated oligonucleotide, TR-FRET. inhibition, % at 4.4 µM. shares compounds with MBD2 DNA inh; in the data active = inhibition above about 21%;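 note: UHRF1 SRA domain binding a labeled hemimethylated CpG hairpin DNA; 0% = vehicle only and 100% = reference inhibitor with vehicle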
MBD2 DBD conf: confirmation of human MBD2-DBD methylated oligonucleotide binding inhibitors; TR-FRET MBD2-DBD binding to methylated oligonucleotide; actives 26% (n = 1,000); inhibition, % at 4.4 µM; shares compounds with MBD2 DNA inh
TDP2 inh conf: confirmation of human TDP2 inhibitors; shares compounds with TDP2 inh; recombinant human TDP2, absorbance read-out; inhibition, % at 12.8 µM; actives 22% (n = 1,100); in the data active = inhibition above about 25%;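 note: 0% = vehicle with enzyme and 100% = no enzyme buffer only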
IN multimer act: activates HIV-1 integrase multimerization in LEDGF counter-screen | shares compounds with LEDGF integ inh | TR-FRET HIV-1 integrase multimerization, biochemical | activation, % at 7.7 µM | actives 17% (n = 2,000) | AID 1053131; in the data active = activation above about 8.9%
TRFRET interf: counter-screen for LEDGF/p75 integration inhibitors: TR-FRET optical interference. AID 1053135. inhibition, % at 7.7 µM. TR-FRET optical interference counterscreen, HIV-1 IN multimerization. 2,000 tested, under 10 active. shares compounds with LEDGF integ inh;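 active = inhibition above the mean over all tested compounds plus 3 SD, which no compound reached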;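 note: 0% = integrase with antibodies and DMSO and 100% = antibodies without integrase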
IN-LEDGF confirm: confirmation of HIV-1 LEDGF/p75-dependent integration inhibitors | shares compounds with LEDGF integ inh | TR-FRET LEDGF/p75-dependent HIV-1 integration, biochemical | inhibition, % at 3.7 µM | actives 36% (n = 2,000)
Numbers without * were called inactive. Cut-off read from the data, not from the text of the source, unless noted: active = inhibition above about 14%; inactive = the rest.

CC(C)C[C@H]1COc2cccc(F)c2S(=O)(=O)N1Cc1cn(Cc2ccc(F)cc2)nn1 was read as LEDGF integ inh 7, UHRF1 binding -2, MBD2 DNA inh -3 and TDP2 inh -8.
`COc1ccc(CN2c3cc(S(=O)(=O)N4CCOCC4)ccc3N3CCCC32)cc1` (configuration not stated) gave LEDGF integ inh -1, UHRF1 binding 0, Rin1-Abl PPI inh 3, MBD2 DNA inh 3 and TDP2 inh 7.
O=C(O)c1ccc(-n2cccc2/C=C2/SC(=O)N(CC(=O)N3CCCC3)C2=O)cc1 was read as LEDGF integ inh 36*, UHRF1 binding 76*, Rin1-Abl PPI inh 0, MBD2 DNA inh 44*, TDP2 inh 12, UHRF1 DNA bind 85*, MBD2 DBD conf 49*, IN multimer act 16*, TRFRET interf -80 and IN-LEDGF confirm 36*.
`CN(C)c1ccc2cc(S(=O)(=O)O)cc(O)c2c1` gave LEDGF integ inh 84*, UHRF1 binding 83*, Rin1-Abl PPI inh 3, MBD2 DNA inh 45*, TDP2 inh 55*, UHRF1 DNA bind 29*, MBD2 DBD conf 6, TDP2 inh conf 13, IN multimer act 52*, TRFRET interf -186 and IN-LEDGF confirm 31*.
`COCCCOc1cc(NCc2ccccc2)c2ncn(C(C)C)c2c1` gave LEDGF integ inh 4, UHRF1 binding -5, Rin1-Abl PPI inh 1, MBD2 DNA inh -5 and TDP2 inh 13.
`Cn1nc(-c2ccccn2)nc2c(=O)n(C)c(=O)nc1-2` gave LEDGF integ inh -24, UHRF1 binding 11, Rin1-Abl PPI inh 42*, MBD2 DNA inh 14*, TDP2 inh 91*, UHRF1 DNA bind -11, MBD2 DBD conf 13 and TDP2 inh conf 85*.
Cc1ccc(NC2CNC(=O)NC2=O)cc1C (configuration not stated) was read as LEDGF integ inh -2, UHRF1 binding -2, Rin1-Abl PPI inh 1, MBD2 DNA inh -2 and TDP2 inh 4.
Screening O=C(c1ccc(Br)cn1)N1CCC(Oc2cccnc2)CC1 returned LEDGF integ inh 5, UHRF1 binding 3, MBD2 DNA inh -4 and TDP2 inh -6.
`C[C@H]1C2CC(OC(=O)NCc3ccccc3)C(C2)[C@H]2CCCCN21` (some centres not stated) gave LEDGF integ inh -8, UHRF1 binding 1, MBD2 DNA inh 2 and TDP2 inh -7.
For COc1cc2nc(NCCCN3CCN(C)CC3)n3nc(-c4ccccc4)nc3c2cc1OC the results were LEDGF integ inh 7, UHRF1 binding 49*, Rin1-Abl PPI inh 1, MBD2 DNA inh 48*, TDP2 inh -6, UHRF1 DNA bind 41* and MBD2 DBD conf 42*.
CC1=NN(c2ccc(F)cc2)C(=O)C1C(c1cccc(O)c1)c1c(C)[nH]n(-c2ccc(F)cc2)c1=O (configuration not stated) was read as LEDGF integ inh 39*, UHRF1 binding 19, Rin1-Abl PPI inh 5, MBD2 DNA inh 19*, TDP2 inh 89*, UHRF1 DNA bind 2, MBD2 DBD conf -1 and TDP2 inh conf 48*.
`CN(C)c1ccc(C=c2c3ccccc3n3c2cc(-c2ccccc2)[n+]3C)cc1` gave LEDGF integ inh 12, UHRF1 binding 41*, Rin1-Abl PPI inh -18, MBD2 DNA inh 22*, TDP2 inh 30*, UHRF1 DNA bind 64*, MBD2 DBD conf 56* and TDP2 inh conf 10.
`O=C(C1=C(O)C(=O)N(CCCN2CCOCC2)C1c1ccc(Cl)cc1)c1cc2ccccc2o1` (configuration not stated) gave LEDGF integ inh 5, UHRF1 binding 1, MBD2 DNA inh 3 and TDP2 inh -6.
Cc1cc(N2CCN(CCO)CC2)n2nc(C)nc2n1 was read as LEDGF integ inh 4, UHRF1 binding -4, MBD2 DNA inh -3 and TDP2 inh -6.
`CN(C)C(=O)c1cccc(-c2cnc3c(NC=O)cc(-c4ccccc4N(C)C)cn23)c1` gave LEDGF integ inh 5, UHRF1 binding -6, Rin1-Abl PPI inh -21, MBD2 DNA inh 36*, TDP2 inh 29*, UHRF1 DNA bind -10, MBD2 DBD conf 30* and TDP2 inh conf 17.
For CCOc1ccc(-n2ccnc(SCC(=O)NCCc3ccccc3)c2=O)cc1 the results were LEDGF integ inh 1, UHRF1 binding -3, Rin1-Abl PPI inh -2, MBD2 DNA inh -3 and TDP2 inh -2.
O=C1CCC(=O)c2ccc3c4c(ccc1c24)CC3 was read as LEDGF integ inh 44*, UHRF1 binding 66*, Rin1-Abl PPI inh -7, MBD2 DNA inh 36*, TDP2 inh 13, UHRF1 DNA bind 6, MBD2 DBD conf 1, IN multimer act -1, TRFRET interf 4 and IN-LEDGF confirm -1.
`COC(=O)[C@]12C[C@H](CC(=O)NCc3ccc(C)o3)C(=O)N(CCc3ccc(OC)c(OC)c3)C1=C[C@H](C(C)(C)C)O[C@@H]2C` gave LEDGF integ inh -1, UHRF1 binding -2, MBD2 DNA inh 2 and TDP2 inh 3.
Nc1ncnc2oc(-c3ccco3)c(-c3ccco3)c12 was read as LEDGF integ inh 86*, UHRF1 binding 92*, Rin1-Abl PPI inh 1, MBD2 DNA inh 81*, TDP2 inh 27*, UHRF1 DNA bind 53*, MBD2 DBD conf 39* and TDP2 inh conf -1.
For O=C1c2cccc(NCCCNCCO)c2C(=O)c2cccc(NCCCNCCO)c21 the results were LEDGF integ inh 16*, UHRF1 binding 93*, Rin1-Abl PPI inh -34, MBD2 DNA inh 105*, TDP2 inh 16, UHRF1 DNA bind 82*, MBD2 DBD conf 102*, IN multimer act 18*, TRFRET interf -89 and IN-LEDGF confirm 13*.
`COc1ccc2c(=O)c3c(=O)n(-c4ccccc4)c(-c4ccc(C)cc4)nc3oc2c1` gave LEDGF integ inh -1, UHRF1 binding 11, Rin1-Abl PPI inh -2, MBD2 DNA inh 19*, TDP2 inh 11, UHRF1 DNA bind 18 and MBD2 DBD conf 68*.
